{
  "source": "ChEMBL document CHEMBL4673305",
  "about": "“Azodyrecins A-C: Azoxides from a Soil-Derived Streptomyces Species” (J Nat Prod, 2020)",
  "key": {"HL-60": {"tested_on": "HL-60", "assay": "Cytotoxicity against human HL-60 cells assessed as reduction in cell viability after 48 hrs by AlamarBlue assay", "format": "functional, cell-based", "in_short": "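HL-60 cells grown at 37 °C, 5% CO2, seeded at 2 x 10⁵ cells/mL. Compound in DMSO was dispensed acoustically at 10 concentrations (top 10 µM, 1:2 dilutions). After 48 h, AlamarBlue was added for a further 5 h and fluorescence read (ex 544/em 590 nm). DMSO-only wells served as maximal growth; medium-only wells gave background correction.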"}, "Staphylococcus aureus": {"tested_on": "Staphylococcus aureus", "assay": "Antimicrobial activity against Staphylococcus aureus 8325 assessed as reduction in microbial growth after 24 hrs by agar well diffusion assay", "format": "functional, organism-based", "in_short": "(§1)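 Agar well diffusion on Instant Ocean agar (3% Instant Ocean, 3.33 g/L casamino acids, 4 g/L glucose, 10 g/L agar) seeded with pathogen. Wells 4 mm in diameter, 32-38 mm apart, each got 30 µL of a 100 µg/100 µL MeOH solution. Medium and MeOH wells were controls; the positive control was sterile-filtered supernatant of tropodithietic acid-producing Phaeobacter inhibens DSM17395. Incubated 24 h at 25 °C; inhibition zone diameter measured.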"}, "Vibrio anguillarum": {"tested_on": "Vibrio anguillarum", "assay": "Antimicrobial activity against Vibrio anguillarum 90-11-287 assessed as reduction in microbial growth after 24 hrs by agar well diffusion assay", "format": "functional, organism-based", "in_short": "as §1"}, "Candida albicans": {"tested_on": "Candida albicans", "assay": "Antifungal activity against Candida albicans IBT 654.38 assessed as reduction in microbial growth after 16 to 24 hrs by agar well diffusion assay", "format": "functional, organism-based", "settings": "time 16-24 hrs, in the assay text read “paper disk diffusion assay” for “agar well diffusion assay”", "in_short": "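Disk diffusion: a glucose–peptone agar base layer (pH 4.8) was inoculated with the yeast. 6 mm paper disks carried 80 µg compound applied in CH2Cl2 and were dried under sterile conditions before placing. Incubated 28 °C for 16–24 h; inhibition zone diameter measured.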"}, "[1]": {"assay": "Toxicity in Artemia salina assessed as mortality at 10 ug/ml after 24 hrs by Meyer method", "settings": "at 10 µg/mL", "in_short": "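Brine shrimp test after Meyer, modified. Artemia salina eggs were hatched in artificial seawater. Tubes held 30–40 nauplii in 4.95 mL seawater, plus 50 µL DMSO solution of compound (final 10 µg/mL). Elaiophylin was the positive control and DMSO alone the negative control. Mortality was scored after 24 h.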"}},
  "note": "Active and inactive are the calls of the source. The rule behind the calls is not given here.",
  "data": [
    {"smiles": "CCC(C)CCCCCCCCC/C=C\\[N+]([O-])=N\\[C@@H](C)C(=O)OC", "note": "(some centres undefined)", "values": [
      {"measurement": "IC50", "setting": "HL-60; Homo sapiens, HL-60, 48 h, read-out: IC50", "result": 2200, "unit": "nM"}
    ]},
    {"smiles": "COC(=O)[C@H](C)/N=[N+]([O-])/C=C\\CCCCCCCCCC(C)C", "values": [
      {"measurement": "Activity", "setting": "Staphylococcus aureus", "result": "inactive"},
      {"measurement": "Activity", "setting": "Vibrio anguillarum", "result": "inactive"},
      {"measurement": "IC50", "setting": "HL-60; hl-60", "result": "Nd(Unstable)"},
      {"measurement": "Activity", "setting": "Candida albicans", "result": "inactive"},
      {"measurement": "mortality at 24 h, 10 ug/ml", "setting": "[1]", "result": 100, "unit": "%"}
    ]},
    {"smiles": "COC(=O)[C@H](C)/N=[N+]([O-])/C=C/CCCCCCCCCC(C)C", "values": [
      {"measurement": "Activity", "setting": "Staphylococcus aureus", "result": "inactive"},
      {"measurement": "Activity", "setting": "Vibrio anguillarum", "result": "inactive"}
    ]},
    {"smiles": "CC[C@@H]1[C@@H](C)O[C@@](O)([C@@H](C)[C@H](O)[C@H](C)[C@H]2OC(=O)/C=C/C=C/[C@H](C)[C@@H]([C@@H](C)[C@@H](O)[C@H](C)[C@@]3(O)C[C@@H](O[C@H]4C[C@H](O)[C@H](O)[C@H](C)O4)[C@H](CC)[C@@H](C)O3)OC(=O)/C=C/C=C/[C@@H]2C)C[C@H]1O[C@H]1C[C@H](O)[C@H](O)[C@H](C)O1", "values": [
      {"measurement": "mortality at 24 h, 10 ug/ml", "setting": "[1]", "result": 78, "unit": "%"}
    ]}
  ]
}
